Data reported in ChEMBL document CHEMBL1154776, “Probes for narcotic receptor mediated phenomena. 39. Enantiomeric N-substituted benzofuro[2,3-c]pyridin-6-ols: synthesis and topological relationship to oxide-bridged phenylmorphans” (J Med Chem, 2009).

What was measured:
Mu-type opioid receptor [1] = biological target: T1, Mu-type opioid receptor (Homo sapiens, UniProt P35372); conditions: CHO
Mu-type opioid receptor [2] = biological target: T1, Mu-type opioid receptor; test: biochemical; format: cell-based, CHO
[3] = biological target: Delta-type opioid receptor (Homo sapiens, UniProt P41143); test: Displacement of [3H]DADLE from human recombinant delta opioid receptor expressed in CHO cells; format: cell-based
Chain of Delta-type opioid receptor (P41143 whole entry): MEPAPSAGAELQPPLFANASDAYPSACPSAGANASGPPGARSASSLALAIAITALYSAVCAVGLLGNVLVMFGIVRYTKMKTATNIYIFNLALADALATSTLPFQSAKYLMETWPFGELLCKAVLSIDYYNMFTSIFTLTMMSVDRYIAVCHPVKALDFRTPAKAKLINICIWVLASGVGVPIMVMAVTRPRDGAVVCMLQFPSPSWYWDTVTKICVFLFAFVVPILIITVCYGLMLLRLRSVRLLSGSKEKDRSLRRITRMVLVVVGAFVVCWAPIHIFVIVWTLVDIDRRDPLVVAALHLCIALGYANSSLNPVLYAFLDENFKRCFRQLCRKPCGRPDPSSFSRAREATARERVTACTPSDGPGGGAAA
Outline: (§1)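 Stably transfected CHO cells (hDOR-CHO for [3H]DADLE, hKOR-CHO for [3H]U69,593) grown in DMEM with 10% FBS and G-418 (0.10-0.2 mg/mL) under 5% CO2 at 37 °C. Monolayers harvested and frozen at −80 °C before membrane use; n=3.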

[4] = biological target: Kappa-type opioid receptor (Homo sapiens, UniProt P41145); test: Displacement of [3H]U69593 from human recombinant kappa opioid receptor expressed in CHO cells; format: cell-based
Chain of Kappa-type opioid receptor (P41145 whole entry): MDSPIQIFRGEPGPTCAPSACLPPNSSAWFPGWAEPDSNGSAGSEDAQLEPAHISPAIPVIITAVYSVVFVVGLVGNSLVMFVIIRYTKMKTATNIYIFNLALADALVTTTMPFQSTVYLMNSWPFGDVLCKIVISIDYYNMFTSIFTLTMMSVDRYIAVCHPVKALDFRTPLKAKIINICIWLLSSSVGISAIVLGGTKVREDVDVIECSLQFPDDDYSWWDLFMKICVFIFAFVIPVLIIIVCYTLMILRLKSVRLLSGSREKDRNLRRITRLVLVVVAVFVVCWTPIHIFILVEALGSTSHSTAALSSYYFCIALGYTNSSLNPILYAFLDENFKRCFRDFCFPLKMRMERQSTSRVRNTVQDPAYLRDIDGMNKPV
Outline: as §1

Mu-type opioid receptor [5] = biological target: T1, Mu-type opioid receptor; test: Agonist activity at human recombinant mu opioid receptor expressed in CHO cells assessed as stimulation of [35S]GTPgammaS binding after 3 hrs by liquid scintillation counting relative to DAMGO; format: functional, cell-based
Outline: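 Same [35S]GTPγS membrane assay in hMOR-CHO: 50 pM radioligand, 10 μM GDP, 3 h at 25 °C, GF/B filtration, scintillation counting.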

Mu-type opioid receptor [6] = biological target: T1, Mu-type opioid receptor; test: Agonist activity at human recombinant mu opioid receptor expressed in CHO cells assessed as stimulation of [35S]GTPgammaS binding after 3 hrs by liquid scintillation counting; format: functional, cell-based
Outline: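 hMOR-CHO membranes (50 μg protein) grown in DMEM/F-12 with 10% FBS and G-418. Incubated 3 h at 25 °C with 50 pM [35S]GTPγS in 50 mM Tris-HCl pH 7.4, 100 mM NaCl, 10 mM MgCl2, 1 mM EDTA, 1 mM DTT, 10 μM GDP and 0.1% BSA. Nonspecific binding defined with 40 μM GTPγS. Bound label separated on GF/B filters and scintillation counted; n=3.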

T1 sequence (P35372 whole entry): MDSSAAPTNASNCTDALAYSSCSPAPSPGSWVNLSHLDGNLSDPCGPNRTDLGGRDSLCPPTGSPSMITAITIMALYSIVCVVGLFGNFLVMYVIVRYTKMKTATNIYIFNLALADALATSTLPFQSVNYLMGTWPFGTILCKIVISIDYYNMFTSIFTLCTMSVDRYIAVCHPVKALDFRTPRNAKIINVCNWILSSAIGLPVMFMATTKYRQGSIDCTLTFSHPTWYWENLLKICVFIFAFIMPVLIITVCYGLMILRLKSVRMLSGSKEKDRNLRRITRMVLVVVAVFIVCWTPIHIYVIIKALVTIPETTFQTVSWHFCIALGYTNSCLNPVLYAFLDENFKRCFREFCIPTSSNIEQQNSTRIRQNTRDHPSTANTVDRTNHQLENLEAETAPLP

SMILES: CC[C@@]12CCNC[C@@H]1Oc1ccc(O)cc12
- Ke (Mu-type opioid receptor [1]): 95 nM
- Ki (Mu-type opioid receptor [2]): 48 nM

SMILES: CC[C@@]12CCN(C)C[C@@H]1Oc1ccc(O)cc12
- Ki [3]: 1350 nM
- Ki [4]: 450 nM
- Ki (Mu-type opioid receptor [2]): 15.9 nM

SMILES: CC[C@@]12CCN(C[C@@H](O)c3ccccc3)C[C@@H]1Oc1ccc(O)cc12
- Ki [3]: 443 nM
- Ki [4]: 413 nM
- Ki (Mu-type opioid receptor [2]): 9.3 nM

SMILES: CC[C@]12CCN(C[C@@H](O)c3ccccc3)C[C@H]1Oc1ccc(O)cc12
- Ki [3]: 2490 nM
- Emax (Mu-type opioid receptor [5]): 100%
- Ki (Mu-type opioid receptor [2]): 600 nM

SMILES: CC[C@]12CCN(CCc3ccccc3)C[C@H]1Oc1ccc(O)cc12
- ED50 (Mu-type opioid receptor [6]): 24 nM
- Ki [3]: 2690 nM
- Ki [4]: 2320 nM
- Emax (Mu-type opioid receptor [5]): 84%
- Ki (Mu-type opioid receptor [2]): 200 nM

SMILES: CC[C@@]12CCN(C[C@H](O)c3ccccc3)C[C@@H]1Oc1ccc(O)cc12
- Ki [3]: 807 nM
- Ki [4]: 1090 nM
- Ki (Mu-type opioid receptor [2]): 80 nM

SMILES: CC[C@]12CCN(C[C@H](O)c3ccccc3)C[C@H]1Oc1ccc(O)cc12
- Ki [3]: 3100 nM
- Ki [4]: 9500 nM
- Emax (Mu-type opioid receptor [5]): 36%
- Ki (Mu-type opioid receptor [2]): 1330 nM

SMILES: CC[C@]12CCN(C)C[C@H]1Oc1ccc(O)cc12
- ED50 (Mu-type opioid receptor [6]): 241 nM
- Ki [3]: 4270 nM
- Emax (Mu-type opioid receptor [5]): 45%
- Ki (Mu-type opioid receptor [2]): 1330 nM

SMILES: CC[C@]12CCNC[C@H]1Oc1ccc(O)cc12
- ED50 (Mu-type opioid receptor [6]): 150 nM
- Emax (Mu-type opioid receptor [5]): 97%
- Ki (Mu-type opioid receptor [2]): 3500 nM
